What is called pIC50 is −log10 of the IC50, conventionally taken in molar units. A low value points to a large IC50. The fraction unbound is the share of the substance not bound to proteins or other matrix. By half-life is commonly meant the time in which the quantity being followed falls by half. Lower therefore signals rapid decline.

Data set [1] has as its target T1, ovine COX-1 (Ovis aries, UniProt P05979).
T1 sequence (P05979 25-600): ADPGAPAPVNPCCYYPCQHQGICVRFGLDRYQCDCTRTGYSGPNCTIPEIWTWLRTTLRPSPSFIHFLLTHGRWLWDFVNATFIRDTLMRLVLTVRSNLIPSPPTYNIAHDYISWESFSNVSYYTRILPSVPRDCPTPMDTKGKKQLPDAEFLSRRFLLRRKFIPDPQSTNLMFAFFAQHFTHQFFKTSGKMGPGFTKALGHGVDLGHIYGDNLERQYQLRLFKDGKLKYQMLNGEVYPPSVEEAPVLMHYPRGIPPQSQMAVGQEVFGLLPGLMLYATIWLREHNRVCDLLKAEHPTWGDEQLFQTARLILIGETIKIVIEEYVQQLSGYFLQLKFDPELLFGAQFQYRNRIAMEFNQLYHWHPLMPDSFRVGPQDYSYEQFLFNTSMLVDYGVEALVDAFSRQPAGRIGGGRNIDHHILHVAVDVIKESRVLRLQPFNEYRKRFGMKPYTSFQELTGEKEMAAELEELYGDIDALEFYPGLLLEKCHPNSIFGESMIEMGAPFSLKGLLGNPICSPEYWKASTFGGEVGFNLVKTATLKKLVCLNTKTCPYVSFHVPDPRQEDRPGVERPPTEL
Put plainly: Inhibition of purified ovine COX-1. The format is biochemical.

The target of data set [2] is COX-1 in OVCAR3 cells (Homo sapiens, UniProt P23219). Put plainly: Inhibition of COX-1 in intact OVCAR3 cells. Type of data set: cell-based.
Chain of COX-1 in OVCAR3 cells (P23219 24-599): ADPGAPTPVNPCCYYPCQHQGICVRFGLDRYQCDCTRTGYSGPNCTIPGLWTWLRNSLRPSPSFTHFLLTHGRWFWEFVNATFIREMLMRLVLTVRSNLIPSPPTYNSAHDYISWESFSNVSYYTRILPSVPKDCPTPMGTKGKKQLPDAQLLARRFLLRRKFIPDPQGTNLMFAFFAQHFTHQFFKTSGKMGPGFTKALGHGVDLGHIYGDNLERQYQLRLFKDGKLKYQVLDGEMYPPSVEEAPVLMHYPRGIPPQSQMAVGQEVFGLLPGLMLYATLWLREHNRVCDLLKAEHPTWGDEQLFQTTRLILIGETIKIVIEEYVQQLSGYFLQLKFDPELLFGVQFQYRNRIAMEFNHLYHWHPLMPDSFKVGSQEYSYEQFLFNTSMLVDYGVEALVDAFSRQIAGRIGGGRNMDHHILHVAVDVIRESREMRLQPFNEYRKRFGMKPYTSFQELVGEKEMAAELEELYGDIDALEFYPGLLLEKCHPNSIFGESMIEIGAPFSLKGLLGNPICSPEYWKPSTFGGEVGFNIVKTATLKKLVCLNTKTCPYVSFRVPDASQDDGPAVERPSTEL
Data set [3] has as its target T2, COX-2 in 1483 HNSCC cells (Homo sapiens, UniProt P35354).
T2 sequence (P35354 18-604): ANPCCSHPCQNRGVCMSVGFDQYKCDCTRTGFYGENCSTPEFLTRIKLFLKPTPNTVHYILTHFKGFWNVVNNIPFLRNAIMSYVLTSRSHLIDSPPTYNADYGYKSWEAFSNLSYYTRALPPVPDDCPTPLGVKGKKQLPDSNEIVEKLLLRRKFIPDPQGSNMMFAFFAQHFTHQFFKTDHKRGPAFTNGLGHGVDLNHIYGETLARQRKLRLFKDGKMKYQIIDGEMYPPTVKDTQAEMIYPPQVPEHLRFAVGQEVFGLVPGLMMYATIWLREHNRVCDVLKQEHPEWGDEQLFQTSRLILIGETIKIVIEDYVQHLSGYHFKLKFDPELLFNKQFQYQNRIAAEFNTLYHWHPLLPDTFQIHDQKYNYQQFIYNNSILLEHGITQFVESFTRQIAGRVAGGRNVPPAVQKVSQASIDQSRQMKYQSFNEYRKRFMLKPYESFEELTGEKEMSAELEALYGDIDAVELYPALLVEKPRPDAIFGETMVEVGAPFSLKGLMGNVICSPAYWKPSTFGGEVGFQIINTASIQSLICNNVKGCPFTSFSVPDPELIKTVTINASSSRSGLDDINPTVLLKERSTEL
As to the kind of experiment: Inhibition of COX-2 in intact 1483 HNSCC cells. The format is cell-based.

A short description of data set [4]: Plasma protein binding, mouse plasma. Type of data set: in vitro ADME. The gist of the method: (§1)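 Equilibrium dialysis in a high-throughput micro-equilibrium device, with test compound incubated in mouse, dog or human plasma at 37 °C. Samples were taken at 0 and 4.5 h and quantified by fast-gradient LC–MS/MS. Unbound fraction was calculated as buffer-side concentration divided by protein-side concentration. Recovery was the summed buffer and protein chamber concentrations relative to the 0 h concentration.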

Data set [5] in a line: Plasma protein binding, dog plasma. The format is in vitro ADME. In short, it runs like this:
as §1

The nature of data set [6]: Plasma protein binding, human plasma. The format is in vitro ADME. The gist of the method: as §1
The nature of data set [7]: Plasma protein binding, free fraction across species. Type of data set: in vitro ADME. Conditions: mouse, dog, human. The gist of the method: as §1
Data set [8] in a line: In vivo plasma half-life of FDF in mice. Conditions: male, CD-1, mouse, ip, 10 mg/kg.
Data set [9] in a line: In vivo biodistribution and defluorination of unlabeled FDF in C57BL/6 mice. Further details: species or system mouse. Conditions: 10 mg/kg i.p., 60 min. The gist of the method:
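Male C57BL/6 mice (30 g, three per group) received unlabeled test compound at 10 mg/kg i.p. "at 10 min intervals." At 60 min, brain, lungs, heart, kidney, liver and muscle were taken, rinsed in cold PBS and frozen at −80 °C. Tissues were homogenized in acetonitrile, extracts dried and reconstituted in methanol/water. Quantitation was by C18 LC–MS/MS, SRM m/z 279 → 236, against a 1:1 methanol/water standard curve.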

Data set [10] has as its target T3, mouse COX-2 (Mus musculus, UniProt Q05769).
T3 sequence (Q05769 18-604): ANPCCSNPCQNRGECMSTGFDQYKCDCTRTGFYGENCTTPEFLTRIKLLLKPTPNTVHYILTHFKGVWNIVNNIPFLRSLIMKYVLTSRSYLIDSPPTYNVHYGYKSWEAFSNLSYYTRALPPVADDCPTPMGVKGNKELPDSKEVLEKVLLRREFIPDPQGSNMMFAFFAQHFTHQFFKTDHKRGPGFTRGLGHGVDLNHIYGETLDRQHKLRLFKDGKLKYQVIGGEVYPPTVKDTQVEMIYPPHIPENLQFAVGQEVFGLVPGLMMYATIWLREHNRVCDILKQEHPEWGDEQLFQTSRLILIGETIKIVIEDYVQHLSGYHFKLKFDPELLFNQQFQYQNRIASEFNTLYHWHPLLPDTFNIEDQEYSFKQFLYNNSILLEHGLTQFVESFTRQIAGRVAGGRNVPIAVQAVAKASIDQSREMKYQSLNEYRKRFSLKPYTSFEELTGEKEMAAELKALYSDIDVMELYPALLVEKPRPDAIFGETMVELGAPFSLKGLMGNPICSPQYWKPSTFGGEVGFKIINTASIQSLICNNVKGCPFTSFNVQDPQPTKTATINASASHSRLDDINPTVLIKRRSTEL
Put plainly: Inhibition of purified COX-2. The format is biochemical.

Molecules are shown by their SMILES. pIC50: −log10 of the molar value. Read-outs that look alike come from different tables or passages of the source. Some results are limits rather than exact numbers.

With `Cc1ccc(C2=C(c3cccc(F)c3)C(=O)OC2(C)C)cc1` [Compound 5, 3-(3-Fluorophenyl)-5,5-dimethyl-4-(p-tolyl)furan-2(5H)-one], the results for the negative-log IC50 (pIC50) in [1], in [2] and in [3] were 7.30, 6.89 and below 5.30, respectively.

`Cc1ccc(C2=C(c3ccc(F)cc3)C(=O)OC2(C)C)cc1` [Compound 4, 3-(4-Fluorophenyl)-5,5-dimethyl-4-(p-tolyl)furan-2(5H)-one]: the pIC50 in data set [1] is 6.85; in data set [2], 6.66; in [3], below 5.30. The free fraction (fraction unbound) at 4.5 h was 0.025 in data set [4], around 0.01 in [5], around 0.01 in data set [6] and 0.0099 to 0.025 in [7]. The compound further showed a half-life in data set [8] of 1.2 h. Moreover, the “Defluorinated metabolite in other organs” value in data set [9] is “below the quantification limit”. The “Uptake in the kidney (average)” value in data set [9] stood at 8.87 nmol/g tissue. Also, the “Uptake in the liver (overall average)” value in data set [9] worked out at 0.61 nmol/g tissue.

With `Cc1ccc(C2=C(c3ccc(I)cc3)C(=O)OC2(C)C)cc1` [Compound 6, 3-(4-Iodophenyl)-5,5-dimethyl-4-(p-tolyl)furan-2(5H)-one], the pIC50 in [1] was 7.40; in data set [2], 6.10; in [3], below 5.30.

For `COc1ccc([I+]c2ccc(C3=C(c4ccc(C)cc4)C(C)(C)OC3=O)cc2)cc1.Cc1ccc(S(=O)(=O)[O-])cc1` [Compound 7, (4-(5,5-Dimethyl-2-oxo-4-(p-tolyl)-2,5-dihydrofuran-3-yl)phenyl)(4-methoxyphenyl)iodonium Tosylate], in data set [1], the negative-log IC50 (pIC50) is below 4.60 and the “Inhibition of purified COX-1 (in words)” value is recorded as “failed to inhibit”. Besides, the “Inhibition of purified COX-2 (in words)” value in data set [10] was “failed to inhibit”. In addition, in [2], the negative logarithm of the IC50 (pIC50) is below 5.30 and the “Inhibition of COX-1 in intact OVCAR3 cells (in words)” value is “inactive”. Besides, in [3], the pIC50 is below 5.30 and the “Inhibition of COX-2 in 1483 HNSCC cells (in words)” value is “inactive”.

On to `Cc1ccc(C2=C(c3ccccc3)C(=O)OC2(C)C)cc1` [Compound 2, 5,5-Dimethyl-3-phenyl-4-(p-tolyl)furan-2(5H)-one], for which the negative-log IC50 (pIC50) in [1] was 7.30; in [2] it was 6.31; in data set [3], below 5.30.

On to `CC1(C)OC(=O)C(c2ccccc2)=C1c1ccccc1` [Compound 1, 5,5-Dimethyl-3,4-diphenylfuran-2(5H)-one], for which the pIC50 was 6.44 in data set [1], 6.92 in data set [2] and below 5.30 in data set [3]. The “Inhibition of purified COX-2 (in words)” value in [10] (at concentrations up to 25 μM) is on record as “no inhibition”.

Consider `CC1(C)OC(=O)C(c2ccc(F)cc2)=C1c1ccccc1` [Compound 3, 3-(4-Fluorophenyl)-5,5-dimethyl-4-phenylfuran-2(5H)-one], for which the pIC50 in data set [1] is 6.19; in [2], 6.55; in [3], below 5.30.

The values above are taken from article PMC6545551 (ACS Omega, 2019).
